Key:
SK-N-SH [1] = assay: Antiproliferative activity against human SK-N-SH cells assessed as cell viability at 180 kBa/ml after 24 hrs by trypan blue assay relative to control; type: functional
How it was run: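 Cell survival was scored by trypan blue exclusion 24 h after exposing SK-N-SH cells to radioiodinated guanidine at varied extracellular concentrations. Values are average (n ≥ 3) ± SD.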

[2] = Stability in human serum assessed as intact compound level after 60 mins by HPLC analysis; type: ADME, cell-free; conditions: read-out: Stability
How it was run: (§1)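 Radioiodinated guanidines were incubated in mouse, human or pig serum and analyzed by radio-HPLC on a C18 column at 0.8 mL/min. The gradient was 0–95% CH3CN over 50 min, then 95% for 20 min. Intact compound was fitted to monoexponential degradation to give half-life. Values are average ± std err.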

[3] = Stability in EMEM medium assessed as intact compound level incubated for 24 hrs by HPLC analysis; type: physicochemical; conditions: read-out: Stability
How it was run: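 The compound was incubated 24 h in cell culture medium without cells or with SK-N-SH cells. Intact compound and 125IUdR catabolite were quantified by radio-HPLC on a C18 column at 0.8 mL/min, with a 0–95% CH3CN gradient over 50 min and 95% for 20 min.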

[4] = Half life in pig serum by HPLC analysis; type: ADME, cell-free, Sus scrofa; how it was run: as §1
[5] = Drug uptake in human BE(2)-C cells assessed as level of 125I-incorporation into DNA after 1 hr and followed by compound washout with non-radioactive medium/PBS and measured immediately by gamma counting method relative to control; type: ADME, cell-based
How it was run: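 BE(2)-C cells were treated with radioiodinated guanidine for 1 h, washed with nonradioactive medium and PBS. They were processed immediately or returned to the incubator for a further 23 h. 125I in the DNA fraction was gamma-counted. Values are average (n ≥ 3) ± SD.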

[6] = biological target: T1, Sodium-dependent noradrenaline transporter (Homo sapiens, UniProt P23975); assay: Substrate activity at NET in human SK-N-SH cells assessed as inhibition of drug uptake by measuring MIBG IC50 incubated for 1 hr in presence of nonradioactive MIBG at 4 degC by filtration based gamma counting method; type: cell-based
T1 sequence (P23975 whole entry): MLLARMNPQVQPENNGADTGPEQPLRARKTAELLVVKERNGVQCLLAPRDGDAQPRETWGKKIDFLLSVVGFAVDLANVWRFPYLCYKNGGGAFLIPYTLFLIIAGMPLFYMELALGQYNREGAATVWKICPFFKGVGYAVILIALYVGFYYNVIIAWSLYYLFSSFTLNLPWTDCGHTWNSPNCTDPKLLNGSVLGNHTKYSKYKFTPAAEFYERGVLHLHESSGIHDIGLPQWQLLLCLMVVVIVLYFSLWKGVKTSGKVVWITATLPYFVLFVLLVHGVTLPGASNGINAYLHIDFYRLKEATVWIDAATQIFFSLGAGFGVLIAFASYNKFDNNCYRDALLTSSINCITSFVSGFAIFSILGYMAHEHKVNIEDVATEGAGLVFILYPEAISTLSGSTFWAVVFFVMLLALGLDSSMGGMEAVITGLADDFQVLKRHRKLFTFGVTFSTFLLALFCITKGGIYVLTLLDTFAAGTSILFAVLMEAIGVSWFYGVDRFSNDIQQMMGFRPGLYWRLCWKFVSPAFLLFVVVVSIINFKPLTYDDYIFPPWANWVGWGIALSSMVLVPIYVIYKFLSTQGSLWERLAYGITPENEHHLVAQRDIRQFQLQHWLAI
How it was run: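 This was a cell-suspension competition assay. SK-N-SH cells in suspension were incubated with 125I-guanidine and graded nonradioactive MIBG, and uptake was read by filtration and γ-counting. Runs were done at 37 °C, or at 4 °C after cooling the cells on ice. The MIBG IC50 was estimated from the inhibition curves.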

[7] = biological target: T1, Sodium-dependent noradrenaline transporter; assay: Substrate activity at NET in human BE(2)-C cells assessed as inhibition of drug uptake by measuring MIBG IC50 incubated for 1 hr in presence of nonradioactive MIBG at 37 degC by filtration based gamma counting method; type: cell-based
[8] = biological target: T1, Sodium-dependent noradrenaline transporter; assay: Substrate activity at NET in human BE(2)-C cells assessed as inhibition of drug uptake by measuring MIBG IC50 incubated for 1 hr in presence of nonradioactive MIBG at 4 degC by filtration based gamma counting method; type: cell-based
SK-N-SH [9] = assay: Anticlonogenic activity against human SK-N-SH cells assessed as inhibition of reproductive integrity at 35 kBq/mL after 14 days by crystal violet staining based assay relative to control; type: functional; parameters: scale not given: the % may be the effect or the level left
How it was run: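 SK-N-SH cells exposed to 125I guanidine for 24 h, then harvested, replated at 500 live cells/flask and grown in nonradioactive medium for 14 days (up to 21 days at the highest levels). Colonies were stained with crystal violet and counted. Values are average (n ≥ 3) ± SD.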

BE(2)-C [10] = assay: Antiproliferative activity against human BE(2)-C cells assessed as extracellular concentration of 125I required to show 63% inhibition after 1 hr; type: cell-based
How it was run: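 BE(2)-C cells were treated for 1 h with several IDG concentrations, washed extensively, harvested with trypsin and replated for clonogenic assay. Cellular 125I uptake was measured per cell. D37 (63% kill) was estimated from survival versus extracellular concentration or intracellular content (mBq/cell). Values are average (std error).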

SK-N-SH [11] = assay: Antiproliferative activity against human SK-N-SH cells assessed as extracellular concentration of 125I required to show 63% inhibition after 24 hrs; type: cell-based
How it was run: (§2)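 D37 (63% kill) was estimated for SK-N-SH cells treated 24 h with IDG. It is expressed as extracellular (kBq/mL) or intracellular (mBq/cell) 125I. Survival was assessed by trypan blue and clonogenic assays. Values are average (std error).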

SK-N-SH [12] = assay: Antiproliferative activity against human SK-N-SH cells assessed as intracellular concentration of 125I required to show 63% inhibition after 24 hrs; type: cell-based; how it was run: as §2
[13] = Drug level in human SK-N-SH cells DNA at 40 +/- 0.5 kBq/mL after 24 hrs by gamma counting method relative to control; type: ADME, cell-based
How it was run: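 SK-N-SH cells were exposed 1 h to 125I compound (≈39–40 kBq/mL), then washed with nonradioactive medium and PBS. Cells were processed immediately (1 h) or re-incubated in fresh medium for 23 h (24 h). Cytoplasmic, nuclear and DNA fractions were gamma-counted.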

[14] = Drug level in tumor of NCR nu/nu mouse xenografted with human BE(2)-C cells at 0.33 +/- 0.05 MBq administered intratumorally after 24 hrs by gamma counting method; type: ADME, tissue-based, Neoplasm; conditions: in vivo, other
How it was run: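 Athymic Ncr nu/nu female and male mice bearing subcutaneous BE(2)-C xenografts received intratumor injections of the 125I agent. Tissues, tumor and blood were collected at 24 h and counted for radioactivity, expressed as %ID/g. Tumor-to-blood ratios were derived.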

[15] = Drug level in tumor of NCR nu/nu mouse xenografted with human BE(2)-C cells at 0.83 +/- 0.09 MBq administered intratumorally pretreated with 18 umol of BNPP after 24 hrs by gamma counting analysis; type: ADME, tissue-based, Neoplasm; conditions: in vivo, other
How it was run: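 BE(2)-C xenograft-bearing nude mice were pre-injected with the carboxylesterase inhibitor bis-para-nitrophenylphosphate (9 or 18 μmol). They then received intratumor IDG. Tumor %ID/g was determined at 24 h.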

BE(2)-C [16] = assay: Antitumor activity against human BE(2)-C cells xenografted with NCR nu/nu mouse assessed as tumor volume at 8.4 +/- 0.3 mBq administered intratumorally after 14 days (reference value: […]); type: functional
How it was run: (§3)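 Athymic Ncr nu/nu female and male mice bearing subcutaneous BE(2)-C xenografts were randomized by lottery into untreated control and treatment groups. Treatment was a single intratumor injection of 8.4 ± 0.3 MBq/mouse. Tumor volumes were followed to day 7 (controls) or day 14. Doubling times were calculated from day 0 to 7 and day 0 to 14. Values are average ± std err.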

BE(2)-C [17] = assay: Antitumor activity against human BE(2)-C cells xenografted with NCR nu/nu mouse assessed as doubling time at 8.4 +/- 0.3 mBq administered intratumorally measured up to 14 days; type: functional; how it was run: as §3
BE(2)-C [18] = assay: Antitumor activity against human BE(2)-C cells xenografted with NCR nu/nu mouse assessed as tumor volume at 8.4 +/- 0.3 mBq administered intratumorally after 7 days; type: functional; how it was run: as §3
[19] = Dissociation constant, pKa of compound; type: physicochemical
[20] = Partition coefficient, logP of compound; type: physicochemical; conditions: octanol/water
[21] = Toxicity in NCR nu/nu mouse xenografted with human BE(2)-C cells assessed as effect on hemoglobin level at 8.41 +/- 0.32 mBq measured up to 166 hrs
How it was run: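 Athymic Ncr nu/nu female and male mice bearing subcutaneous BE(2)-C xenografts were randomized by lottery to untreated control or a single intratumor injection of 125I-guanidine (8.4 ± 0.3 MBq/mouse). Blood hemoglobin was measured in both groups and compared with the normal adult mouse range. Treated mice were terminated 14 days after injection.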

N=C(N)NCCCCCC(=O)O[C@H]1C[C@H](n2cc([125I])c(=O)[nH]c2=O)O[C@@H]1CO
Activity (SK-N-SH [1]): 60% | remaining at 1 h [2]: 62.4% | remaining at 24 h [3]: 86% | half-life [4]: 3.59 h | Drug uptake [5]: 93% | IC50 [6]: 22 µM | IC50 [7]: 28.7 µM | IC50 [8]: 23.9 µM | Activity (SK-N-SH [9]): >90% | Activity (BE(2)-C [10]): 398 kBq/ml | Activity (SK-N-SH [11]): 15.6 kBq/ml | Activity (SK-N-SH [12]): 1.2 mBq | Drug uptake [13]: > 97% | Drug uptake [14]: 3.93 % ID/g | Drug uptake [15]: 1.66 % ID/g | Activity (BE(2)-C [16]): 2.55 cm3 | Time (BE(2)-C [17]): 5.3 days | Activity (BE(2)-C [18]): 0.54 cm3 | pKa [19]: 12.1 | logP [20]: -0.2 | Activity [21]: Non-Toxic

From ChEMBL document CHEMBL4402514, “Norepinephrine-Transporter-Targeted and DNA-Co-Targeted Theranostic Guanidines” (J Med Chem, 2020)
